{"data": "Assay results of several laboratories", "organism": "Plasmodium falciparum", "observed": "parasite growth", "note": "Compare with care: the assays were run in different laboratories."}
{"SMILES": "COC(=O)c1cccc(-c2nc3c(N4CCC(N5CCN(C)CC5)CC4)nccc3[nH]2)c1", "test system": "NF54", "setting": "blood stage", "IC50": "< 100 nM"}
{"SMILES": "CCN(CC)CCCC(C)Nc1ccnc2cc(Cl)ccc12 (stereo not drawn)", "test system": "D6", "setting": "blood stage", "IC50": "0.016 µg/mL"}
{"SMILES": "Clc1ccc2c(c1)nc(NCCN1CCOCC1)n2Cc1ccccc1", "test system": "NF54", "setting": "blood stage", "IC50": "8520 nM"}
{"SMILES": "O[C@@H](c1cc(C(F)(F)F)nc2c(C(F)(F)F)cccc12)[C@H]1CCCCN1", "test": "SYBR Green", "setting": "blood stage", "IC50": "17 nM"}
{"SMILES": "COc1cccc2c(=O)c(C)c(-c3ccc(Cc4ccc(OC(F)(F)F)cc4)cc3)[nH]c12", "test system": "3D7", "setting": "blood stage", "IC50": "> 350 nM"}
{"SMILES": "C[C@@H]1CC[C@H]2[C@@H](C)C(=O)O[C@@H]3O[C@@]4(C)CC[C@@H]1[C@]32OO4", "test system": "W2", "setting": "drug-resistant strain, blood stage", "IC50": "15 nM"}
{"SMILES": "COC1=CC(c2ccco2)=NC1=Cc1ccc(CCCCCCCCCC(C)O)[nH]1 (stereo not drawn)", "test system": "D6", "setting": "blood stage", "IC50": "> 2500 nM"}
{"SMILES": "CCN(CC)CCCC(C)Nc1ccnc2cc(Cl)ccc12 (stereo not drawn)", "test system": "3D7", "setting": "96 h, blood stage", "IC50": "3 nM"}
{"SMILES": "NC1CCN(c2nc3cc(Cl)ccc3n2Cc2ccccc2)CC1", "test system": "NF54", "setting": "blood stage", "IC50": "22 nM"}
{"SMILES": "O=C1C(O)=C([C@H]2CC[C@H](c3ccc(Cl)cc3)CC2)C(=O)c2ccccc21", "test system": "3D7", "setting": "24 h, blood stage", "IC50": "6.5 nM"}
{"SMILES": "CCOc1ccc(-c2nc(CNCCc3ccc(F)cc3)cs2)cc1", "test": "SYBR Green", "setting": "blood stage", "IC50": "17100 nM"}
{"SMILES": "CCCCCCCCCCCCCC(O)CC(O)CO (stereo not drawn)", "test system": "D6", "setting": "blood stage", "IC50": "28.2 µg/mL"}
{"SMILES": "COc1ccccc1-c1ccccc1C(=O)Nc1c(C)cccc1C(=O)O", "test": "resazurin", "test system": "NF54", "setting": "48 h, gametocyte", "IC50": "> 10000 nM"}
{"SMILES": "Cc1ccc2oc(-c3cc(NC(=O)Cc4ccccc4)ccc3Cl)nc2c1", "test": "SYBR Green", "setting": "blood stage", "IC50": "23400 nM"}
{"SMILES": "COc1cc(NC(C)CCCNCOC(=O)NCCCC(C)Nc2cc(OC)cc3cccnc23)c2ncccc2c1.Cl.Cl (stereo not drawn)", "test system": "W2", "setting": "drug-resistant strain, blood stage", "IC50": "2.7 µg/mL"}
{"SMILES": "CCN(CC)CCCC(C)Nc1ccnc2cc(Cl)ccc12 (stereo not drawn)", "IC50": "201 nM"}
{"SMILES": "C[C@@H]1CC[C@H]2[C@@H](C)C(=O)O[C@@H]3O[C@@]4(C)CC[C@@H]1[C@]32OO4", "test system": "D6", "setting": "72 h, blood stage", "IC50": "0.0047 µg/mL"}
{"SMILES": "C[C@@H]1CC[C@H]2[C@@H](C)C(=O)O[C@@H]3O[C@@]4(C)CC[C@@H]1[C@]32OO4", "test system": "D6", "setting": "blood stage", "IC50": "0.0085 µg/mL"}
{"SMILES": "NCCNc1nc2cc(Cl)ccc2n1Cc1ccccc1", "test system": "NF54", "setting": "blood stage", "IC50": "245 nM"}
{"SMILES": "CCN(CC)CCCC(C)Nc1ccnc2cc(Cl)ccc12 (stereo not drawn)", "test system": "NF54", "setting": "blood stage", "IC50": "4.2 nM"}
{"SMILES": "CO[C@H]1C[C@@H](C[C@H](C)[C@H]2CC(=O)[C@@H](C)/C=C(\\C)[C@H](O)[C@H](OC)C(=O)[C@@H](C)C[C@@H](C)/C=C/C=C/C=C(\\C)[C@H](OC)C[C@H]3CC[C@H](C)[C@](O)(O3)C(=O)C(=O)N3CCCC[C@@H]3C(=O)O2)CC[C@@H]1OCCO (racemic)", "test": "SYBR Green", "setting": "blood stage", "IC50": "1250 nM"}
{"SMILES": "NCCCNc1nc2cc(Br)ccc2n1Cc1ccccc1", "test system": "NF54", "setting": "blood stage", "IC50": "382 nM"}
{"SMILES": "c1ccc(Oc2ccc(-c3cc(C4CCOCC4)[nH]n3)cc2)cc1", "test": "SYBR Green", "setting": "blood stage", "IC50": "70200 nM"}
{"SMILES": "O=C(Nc1cc(F)ccc1C(=O)O)c1ccc(-c2ccccc2)cc1", "test system": "NF54", "setting": "48 h, blood stage", "IC50": "> 10000 nM"}
{"SMILES": "COC1=CC(c2cccn2C)=NC1=Cc1ccc(CCCCCCCCCC(C)O)[nH]1 (stereo not drawn)", "test system": "D6", "setting": "blood stage", "IC50": "2330 nM"}
{"SMILES": "N=C(N)c1ccc(OCCCCCOc2ccc(C(=N)N)cc2)cc1", "test": "SYBR Green", "setting": "blood stage", "IC50": "5.6 nM"}
{"SMILES": "Clc1ccc2c(nc(N3CCNCC3)n2Cc2ccccc2)c1-c1ccncc1", "test system": "NF54", "setting": "blood stage", "IC50": "2170 nM"}
{"SMILES": "CC(=O)Nc1ccc(-c2ccc3ncc4c(c3c2)n(-c2cccc(C(F)(F)F)c2)c(=O)n4C)cn1", "test": "resazurin", "test system": "3D7", "setting": "gametocyte", "IC50": "< 100 nM"}
{"SMILES": "O=C(O)c1ccc(F)cc1NC(=O)c1ccccc1-c1ccccc1", "test": "resazurin", "test system": "NF54", "setting": "48 h, gametocyte", "IC50": "> 10000 nM"}
{"SMILES": "CC1=C(C)C(c2ccc[nH]2)=NC1=Cc1ccc(CCCCCCCCCC(C)O)[nH]1 (stereo not drawn)", "test system": "D6", "setting": "blood stage", "IC50": "1080 nM"}
{"SMILES": "Clc1ccc2c(nc(N3CCNCC3)n2Cc2ccccc2)c1Cl", "test system": "NF54", "setting": "blood stage", "IC50": "55 nM"}
{"SMILES": "CCN(CC)CCCC(C)Nc1ccnc2cc(Cl)ccc12 (stereo not drawn)", "test system": "D6", "setting": "72 h, blood stage", "IC50": "0.01 µg/mL"}
{"SMILES": "NCCN(C(=O)c1ccc(Cl)cc1Cl)c1ccc(OCc2ccc(Cl)cc2)cc1", "test": "SYBR Green", "setting": "blood stage", "IC50": "2810 nM"}
{"SMILES": "c1ccc(Cn2c(N3CCNCC3)nc3cc(-c4ccccc4)ccc32)cc1", "test system": "NF54", "setting": "blood stage", "IC50": "6960 nM"}
{"SMILES": "Cc1ccc(-c2ccccc2C(=O)Nc2c(C)cccc2C(=O)O)cc1", "test system": "NF54", "setting": "48 h, blood stage", "IC50": "> 10000 nM"}
{"SMILES": "CN1CCN(C2CCN(c3nccc4[nH]c(-c5ccc(F)c(C(F)(F)F)c5)nc34)CC2)CC1", "test system": "NF54", "setting": "blood stage", "IC50": "< 100 nM"}
{"SMILES": "O=C(O)/C=C/C=C/c1cccc(Oc2cc(Cl)cc(Cl)c2)c1", "test": "SYBR Green", "setting": "blood stage", "IC50": "54200 nM"}
{"SMILES": "CS(=O)(=O)c1ccc2c(c1)nc(C1CCNCC1)n2Cc1ccccc1", "test system": "NF54", "setting": "blood stage", "IC50": "> 10000 nM"}
{"SMILES": "O=C(Nc1c(F)cccc1C(=O)O)c1ccc(-c2ccccc2)cc1", "test system": "NF54", "setting": "48 h, blood stage", "IC50": "> 10000 nM"}
